This is a sample that favours compounds with a hit; in the whole collection about 2.3% have one here.
TRPC4 inh – blocks the mouse TRPC4 cation channel; Q9QUQ5; HEK293 TRPC4beta/mu-opioid, DAMGO-evoked Fluo4 calcium flux; stronger effect = lower value; B-score at 10 µM; hit rate 0.39% among 300,000; AID 2247;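 active = B-score over 3 SD under the library average, no early fluorescence shift, positive overall ratio signal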
Target sequence (Q9QUQ5 whole entry, looked up): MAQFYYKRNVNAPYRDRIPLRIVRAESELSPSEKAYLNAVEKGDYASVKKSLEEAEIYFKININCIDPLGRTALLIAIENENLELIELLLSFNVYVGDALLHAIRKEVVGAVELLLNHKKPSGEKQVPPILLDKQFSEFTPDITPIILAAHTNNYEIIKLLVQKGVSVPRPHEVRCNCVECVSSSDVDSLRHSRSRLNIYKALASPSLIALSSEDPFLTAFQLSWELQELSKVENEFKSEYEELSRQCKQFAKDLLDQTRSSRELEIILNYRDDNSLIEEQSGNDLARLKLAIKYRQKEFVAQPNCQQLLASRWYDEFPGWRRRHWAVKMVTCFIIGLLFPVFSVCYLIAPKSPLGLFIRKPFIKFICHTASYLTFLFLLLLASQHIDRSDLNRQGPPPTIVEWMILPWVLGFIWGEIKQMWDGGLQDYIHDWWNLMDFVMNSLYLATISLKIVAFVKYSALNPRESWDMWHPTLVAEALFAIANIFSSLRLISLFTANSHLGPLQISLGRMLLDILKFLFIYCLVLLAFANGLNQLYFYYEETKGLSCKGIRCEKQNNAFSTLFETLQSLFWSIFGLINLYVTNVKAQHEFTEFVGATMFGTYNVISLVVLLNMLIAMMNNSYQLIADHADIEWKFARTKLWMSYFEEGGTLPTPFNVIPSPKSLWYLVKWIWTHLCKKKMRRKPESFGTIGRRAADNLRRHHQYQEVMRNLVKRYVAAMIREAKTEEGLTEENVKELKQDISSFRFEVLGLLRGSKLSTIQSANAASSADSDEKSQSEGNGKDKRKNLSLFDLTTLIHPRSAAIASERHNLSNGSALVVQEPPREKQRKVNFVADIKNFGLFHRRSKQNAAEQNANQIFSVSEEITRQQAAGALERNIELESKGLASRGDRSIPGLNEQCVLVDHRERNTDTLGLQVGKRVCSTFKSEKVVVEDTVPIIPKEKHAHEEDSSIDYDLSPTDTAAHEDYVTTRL
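Signal: kinetic Fluo4 fluorescence imaging of calcium influx. Material: stable TRPC4beta/mu-opioid receptor HEK293 cells. Probe or stimulus: DAMGO in two steps, submaximal then maximal.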
TRPC6 inhibitor – mouse TRPC6 channel inhibition | B-score at 10 µM | HEK293-TRPC6, membrane potential dye, ACh-evoked depolarization; stronger effect = lower value | Q61143 | AID 2553 | hit rate 1.1% among 310,000;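 active = B-score under library mean minus 3 SD, initial fluorescence not abnormally high, positive integrated signal ratio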;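 note: B-score derived from integrated fluorescence ratio over the kinetic read; more negative B-score means stronger inhibition of depolarization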
TRPC4 PAM – TRPC4 (mouse) allosteric potentiation. HEK293 TRPC4beta/mu-opioid, DAMGO EC20, Fluo-4 Ca2+ flux; stronger effect = higher value. B-score at 10 µM. hit rate 0.42% among 310,000. AID 2227;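 active = B-score of calcium response area above 5 SD of library B-scores, with initial fluorescence ratio within 5 SD of library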;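 note: B-score of integrated fluorescence ratio over time as area under calcium response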
TRPC6 activator – activators of mouse TRPC6 channel; AID 2550; HEK293-TRPC6 membrane potential dye fluorescence; stronger effect = higher value; hit rate 0.13% among 310,000; Q61143; B-score at 10 µM;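 active = B-score of the integrated fluorescence ratio above library mean plus 3 SD, and starting fluorescence ratio within library mean plus 5 SD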;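 note: higher score means more depolarization so channel activation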
TRPC4 agonist – opens the mouse TRPC4 cation channel; Q9QUQ5; HEK293 TRPC4beta/mu-opioid, Fluo4 calcium fluorescence; stronger effect = higher value; hit rate 0.49% among 310,000; AID 2237; B-score at 10 µM;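 active = B-score above 5 SD of library B-scores, and initial fluorescence ratio not above library mean plus 5 SD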;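 note: positive B-score marks a calcium rise read as TRPC4 activation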
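Assay system – TRPC4beta and mu-opioid receptor HEK293 stable cells · Measured by – Fluo4 fluorescence, kinetic · Schedule – dye loading 45 min room temperature, 110 s kinetic read · Read-out – B-scored integrated calcium fluorescence ratio · Controls – buffer and maximal DAMGO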
Active calls of the source: *; i = inactive.

SMILES | TRPC4 inh | TRPC6 inhibitor | TRPC4 PAM | TRPC6 activator | TRPC4 agonist
COc1cc(/C=C2/C(=O)NN(c3cccc(C)c3)C2=O)ccc1OC(=O)c1ccco1 | i | i | 22* | i | i
N#CCCn1cc(CNCc2ccccc2)c(-c2cccc([N+](=O)[O-])c2)n1 | -6* | i | i | i | i
Cc1cc(Cl)c2oc(C(=O)N(C)Cc3cc(C)[nH]n3)c(C)c2c1 | i | i | i | i | i
CC(=O)c1cccc(N(C(=O)CNC(=O)c2ccco2)C(C(=O)NCC2CCCO2)c2ccccc2)c1 (stereo not drawn) | i | i | 11* | i | i
Cn1ccnc1COc1ccc(/C=N/O)cc1 | i | i | i | i | i
c1ccc(-c2cc3c(N4CCCC4)ncnc3s2)cc1 | i | i | i | i | i
O=C(CCl)Nc1ccccc1C(=O)Nc1ccc2c(c1)OCO2 | i | i | i | i | i
O=C(c1ccc2c(=O)n3c(nc2c1)CCCCC3)N1CCN(c2cccc(Cl)c2)CC1 | i | i | i | i | i
CC(NC(=O)c1cc2c(s1)CS(=O)(=O)C2)c1ccccc1 (stereo not drawn) | i | i | i | i | i
O=C1NC(=O)C(c2ccccc2[N+](=O)[O-])=C1Nc1ccc(O)c(Cl)c1 | i | i | i | i | i
O=C(NCCc1cccc(Cl)c1)c1ccc(OC2CCN(Cc3ccccn3)CC2)cc1 | i | i | i | i | 150*
O=C(NC12CC3CC(CC(C3)C1)C2)c1cccc(OC(F)F)c1 | i | i | i | i | i
COc1ccc(C(=O)NN/C(=N/S(=O)(=O)c2ccc(C)cc2)c2ccccc2)cc1 | i | i | i | i | i
Cc1ccc(COc2ccc(CNCCCN3CCCCCC3=O)cc2)cc1 | i | i | i | i | i
OCCNCCSc1ccc(Cl)cc1 | i | i | i | i | 104*
COc1ccc(Cl)cc1C(=O)Nc1ccccc1N1CCN(C)CC1 | i | i | i | i | 126*
Cc1cc(C)cc(N/C(N)=N/c2nc(C)cc(C)n2)c1 | -6* | i | i | i | i
O=S(=O)(c1ccc(Cl)cc1)N1CCN2CCCC2C1 (stereo not drawn) | i | i | 34* | i | 98*
NC1=NC2(CCCCC2)n2c(nc3ccccc32)N1 | i | i | i | i | i
COc1ccc(CCN(C)C(=O)c2cc(S(=O)(=O)N3CCCCC3)ccc2Cl)cc1OC | -7* | i | i | i | i
CCOC(=O)c1cc(-c2cccc([N+](=O)[O-])c2)n[nH]1 | i | i | 23* | i | i
COc1ccc(-n2nc(C(=O)NCC(=O)NCc3ccc(F)cc3)c3ccccc3c2=O)cc1 | i | i | i | i | i
CC(C)Cc1nc(N2CCN(C(=O)c3ccccc3)CC2)c(C#N)c2c1CCC2 | i | i | 13* | i | i
C=C(C)CSc1[nH]c(=O)cc(C)c1C#N | i | i | i | i | i
CCCCc1ccc(N/C(N)=N/c2nc(C)cc(C)n2)cc1 | i | i | i | i | 77*
SMILES | TRPC4 inh | TRPC6 inhibitor | TRPC4 PAM | TRPC6 activator | TRPC4 agonist
Cc1c(OCC(=O)NC2CCN(Cc3ccccc3)CC2)ccc2c3c(c(=O)oc12)CCC3 | i | i | 11* | i | i
CN1CCN(Cc2cc(=O)oc3cc4c(cc23)CCC4)CC1 | i | i | i | i | i
Cc1cc(N2CCCCCC2)nc2ccccc12 | -6* | i | i | i | i
CC(=O)Nc1ccc(OS(=O)(=O)c2ccc([N+](=O)[O-])cc2)cc1 | i | i | i | i | i
COc1ccc(Sc2nc(-c3ccccc3)ncc2C(=O)O)cc1 | -7* | i | i | i | i
Cc1[nH]c2c(ccc3ccccc32)c1C1C(CCN)C1(C)C (stereo not drawn) | i | i | i | i | 70*
Cc1ccc(-c2csc3ncnc(NCCN4CCOCC4)c23)cc1 | -6* | i | i | i | i

Compound activity as filed in PubChem.
